Test results as given in ChEMBL document CHEMBL1125564, “Selective, centrally acting serotonin 5-HT2 antagonists. 2. Substituted 3-(4-fluorophenyl)-1H-indoles” (J Med Chem, 1992).

What was measured:
[1] = molecular target: Serotonin 2 (5-HT2) receptor (Rattus norvegicus, UniProt P30994+P08909+P14842); assay: Displacement of [3H]ketanserin from 5-hydroxytryptamine 2 receptor in rat cortical membranes; assay type: cell membranes, Membrane
Method in brief: (§1)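 Two full concentration curves per compound, five concentrations in triplicate covering three decades. IC50 read from log-concentration curves, given as logarithmic mean of at least two determinations. Ratios beyond 3 × SD prompted extra runs, with outliers discarded.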

Rattus norvegicus [2] = assay: Compound was evaluated for the inhibition of pergolide-induced reactions after 2 hr (administered subcutaneously); assay type: functional; conditions: sc
Method in brief: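 Male Wistar rats with unilateral 6-OHDA lesions; test compound given sc 2 h before pergolide (0.05 μmol/kg, sc) to induce contralateral circling. Each dose scored as percent of the rat's mean control sessions 1 week before and 1 week after the test, at least four rats per dose. ED50 by log-probit analysis.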

Rattus norvegicus [3] = assay: Compound was evaluated for the inhibition of quipazine-induced head twitches after 24 hr (administered perorally); assay type: functional; conditions: po
Method in brief: (§2)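 Male Wistar rats (Mol:Wist, SPF, 170–270 g), at least four per dose, dosed sc or po 2 or 24 h before quipazine (15 μmol/kg, sc). Head twitches counted 30–40 min after quipazine and expressed as percent of a quipazine-treated control group. ED50 by log-probit analysis.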

Rattus norvegicus [4] = assay: Compound was evaluated for the inhibition of quipazine-induced head twitches after 2 hr (administered subcutaneously); assay type: functional; conditions: sc; method in brief: as §2
[5] = molecular target: T1, Alpha-1A adrenergic receptor (Rattus norvegicus, UniProt P43140); assay: Displacement of [3H]prazosin from Alpha-1 adrenergic receptor in whole rat brain membranes; assay type: cell membranes; method in brief: as §1
T1 sequence (P43140 whole entry): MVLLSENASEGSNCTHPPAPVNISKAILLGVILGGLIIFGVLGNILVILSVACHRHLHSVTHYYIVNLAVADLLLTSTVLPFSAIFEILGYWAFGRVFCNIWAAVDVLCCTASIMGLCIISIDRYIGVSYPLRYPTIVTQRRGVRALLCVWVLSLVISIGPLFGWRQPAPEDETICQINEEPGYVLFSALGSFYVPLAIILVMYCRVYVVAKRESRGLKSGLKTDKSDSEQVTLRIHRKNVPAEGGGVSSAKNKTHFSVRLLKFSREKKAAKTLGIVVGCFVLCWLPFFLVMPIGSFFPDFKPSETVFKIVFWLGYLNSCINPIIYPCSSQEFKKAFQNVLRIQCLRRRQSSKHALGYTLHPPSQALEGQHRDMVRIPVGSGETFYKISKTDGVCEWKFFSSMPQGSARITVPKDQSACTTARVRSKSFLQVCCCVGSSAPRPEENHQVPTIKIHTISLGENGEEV

Rattus norvegicus [6] = assay: Compound was evaluated for the inhibition of quipazine-induced head twitches after 24 hr (administered subcutaneously); assay type: functional; conditions: sc; method in brief: as §2
D(2) dopamine receptor = D(2) dopamine receptor (Rattus norvegicus, UniProt P61169); assay: Displacement of [3H]spiperone from Dopamine receptor D2 rat striatal membranes; assay type: cell membranes, Membrane; method in brief: as §1
Chain of D(2) dopamine receptor (P61169 whole entry): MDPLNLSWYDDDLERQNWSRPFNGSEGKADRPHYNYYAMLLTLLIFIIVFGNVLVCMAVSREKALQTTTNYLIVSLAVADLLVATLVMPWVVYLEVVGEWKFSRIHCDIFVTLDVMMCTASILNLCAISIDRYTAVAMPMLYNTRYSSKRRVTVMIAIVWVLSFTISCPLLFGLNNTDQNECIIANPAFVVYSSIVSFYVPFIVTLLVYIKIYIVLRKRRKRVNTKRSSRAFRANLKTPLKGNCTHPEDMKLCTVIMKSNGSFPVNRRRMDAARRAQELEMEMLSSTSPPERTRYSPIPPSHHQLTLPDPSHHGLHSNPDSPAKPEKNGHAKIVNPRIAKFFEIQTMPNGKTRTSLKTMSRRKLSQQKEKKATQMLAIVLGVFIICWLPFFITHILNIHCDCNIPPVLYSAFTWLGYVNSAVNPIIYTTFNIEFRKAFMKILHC

IC50 [1] | IC50 [5] | IC50 (D(2) dopamine receptor) | Structure (SMILES) | ED50 (Rattus norvegicus [2]) | ED50 (Rattus norvegicus [3]) | ED50 (Rattus norvegicus [4]) | ED50 (Rattus norvegicus [6])
2.7 nM | 280 nM | – | Cc1ccc2c(c1)c(-c1ccc(F)cc1)cn2C1CCN(CCN2CCN(C(C)C)C2=O)CC1 | > 18 µmol/kg | 0.019 µmol/kg | 0.062 µmol/kg | 0.014 µmol/kg
1.5 nM | 24 nM | 280 nM | Cc1ccc2c(c1)c(-c1ccc(F)cc1)cn2C1=CCN(CCN2CCNC2=O)CC1 | – | – | – | –
3.2 nM | 19 nM | – | O=C1NCCN1CCN1CCC(n2cc(-c3ccc(F)cc3)c3cc(F)ccc32)CC1 | – | – | – | –
7.9 nM | 34 nM | 200 nM | Cc1cccc2c1c(-c1ccc(F)cc1)cn2C1CCN(CCN2CCNC2=O)CC1 | – | – | – | –
5.3 nM | 2700 nM | – | Cc1ccc2c(c1)c(-c1ccc(F)cc1)c(C)n2C1CCN(C)CC1 | > 30 µmol/kg | 0.046 µmol/kg | 0.25 µmol/kg | 0.028 µmol/kg
2.3 nM | 89 nM | – | Cc1ccc2c(c1)c(-c1ccc(F)cc1)cn2C1CCN(CCNC(=O)N(C)C)CC1 | – | – | – | –
5.7 nM | 67 nM | – | O=C1NCCN1CCN1CCC(n2cc(-c3ccc(F)cc3)c3cc(Cl)ccc32)CC1 | – | – | – | –
1.6 nM | 71 nM | – | Cc1ccc2c(c1)c(-c1ccc(F)cc1)cn2C1CCN(CCN2CCNC2=O)CC1 | > 24 µmol/kg | 0.0041 µmol/kg | 0.019 µmol/kg | 0.0081 µmol/kg
15 nM | 500 nM | – | Cc1ccc2c(c1)c(-c1ccc(F)cc1)cn2N1CCN(C)CC1 | – | – | – | –
4.5 nM | 190 nM | – | Cc1ccc2c(c1)c(-c1ccc(F)cc1)cn2C1CCN(C)CC1 | – | – | – | –
3.1 nM | 6.3 nM | – | O=C1NCCN1CCN1CCC(n2cc(-c3ccc(F)cc3)c3ccccc32)CC1 | – | – | – | –
3.4 nM | 2300 nM | – | Cc1ccc2c(c1)c(-c1ccc(F)cc1)c(C)n2C1CCN(CCN2CCNC2=O)CC1 | > 23 µmol/kg | 0.038 µmol/kg | 0.096 µmol/kg | 0.0041 µmol/kg
2.2 nM | 54 nM | 1200 nM | CNC(=O)N(C)CCN1CCC(n2cc(-c3ccc(F)cc3)c3cc(C)ccc32)CC1 | > 22 µmol/kg | 0.004 µmol/kg | 0.036 µmol/kg | 0.0021 µmol/kg
3.6 nM | 23 nM | 370 nM | Cc1cccc2c(-c3ccc(F)cc3)cn(C3CCN(CCN4CCNC4=O)CC3)c12 | – | – | – | –
9.3 nM | 190 nM | 2500 nM | O=C1NCCN1CCN1CCC(n2cc(-c3ccc(F)cc3)c3cc(C(F)(F)F)ccc32)CC1 | – | – | – | –
– | 70 nM | – | CC(C)N1CCN(CCN2CCC(c3cn(-c4ccc(F)cc4)c4cc(Cl)ccc34)CC2)C1=O | – | – | – | –
5.8 nM | 27 nM | 530 nM | Cc1cccc2c(-c3ccc(F)cc3)cn(C3=CCN(CCN4CCNC4=O)CC3)c12 | – | – | – | –
1.9 nM | 11 nM | – | O=C1NCCN1CCN1CCC(n2cc(-c3ccc(F)cc3)c3ccc(Cl)cc32)CC1 | 9.3 µmol/kg | – | 0.3 µmol/kg | 0.68 µmol/kg
2.8 nM | 1000 nM | – | Cc1ccc2c(c1)c(-c1ccc(F)cc1)c(C)n2C1=CCN(CCN2CCNC2=O)CC1 | – | – | – | –

Structure (SMILES) | IC50 [1] | IC50 [5] | IC50 (D(2) dopamine receptor) | ED50 (Rattus norvegicus [2]) | ED50 (Rattus norvegicus [3]) | ED50 (Rattus norvegicus [4]) | ED50 (Rattus norvegicus [6])
O=C1NCCN1CCN1CCC(c2cn(-c3ccc(F)cc3)c3ccc(Cl)cc23)CC1 [SERTINDOLE] | – | 3.4 nM | – | – | – | – | –
